Assay results: ChEMBL document CHEMBL3102834, “Discovery of 5-substituted pyrrolo[2,3-d]pyrimidine antifolates as dual-acting inhibitors of glycinamide ribonucleotide formyltransferase and 5-aminoimidazole-4-carboxamide ribonucleotide formyltransferase in de novo purine nucleotide biosynthesis: implications of inhibiting …” (J Med Chem, 2013)
Active and inactive are the calls of the source. The rule behind the calls is not given here.

Tests used:
[1] = test system: KB; experiment: Cytotoxicity against human KB cells expressing human RFC/FRalpha/PCFT assessed as depletion of ATP pools at 1 uM after 24 hrs by ion-pair HPLC analysis; type: functional
How it was run: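 KB cells in FF-RPMI/10% DFBS with 2 mM glutamine and 2 nM LCV were exposed to 1 μM drug for 24 h. They were trypsinized and washed, and nucleotides were extracted. ATP was quantified by reversed-phase ion-pair HPLC on a C18 column. Results are means ± standard errors.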

[2] = test system: KB; experiment: Induction of apoptosis in human KB cells assessed as necrotic cells at 1 uM after 96 hrs by Annexin V-FITC/7-AAD staining-based flow cytometry (RVB = 7.80%); type: functional
[3] = test system: KB; experiment: Cell cycle arrest in human KB cells assessed as accumulation at sub-G1 phase at 1 uM after 96 hrs by propidium iodide staining-based flow cytometry (reference value: 3.5%); type: functional
[4] = test system: R2; experiment: Cytotoxicity against chinese hamster R2 cells after 96 hrs by CellTitre-Blue fluorescence assay; settings: Cricetulus griseus, R2, 96 h
[5] = test system: KB; experiment: Cytotoxicity against human KB cells expressing human RFC/FRalpha/PCFT after 96 hrs by CellTitre-Blue fluorescence assay in presence of AICA; type: functional, cell-based
How it was run: (§1)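 KB cells were grown in FF-RPMI with DFBS and 2 nM LCV, exposed to antifolate (0–1 μM) for 96 h at 37 °C, and read by CellTiter-Blue fluorescence. IC50 was taken from dose–response curves relative to untreated cells. Protection arms added adenosine 60 μM, thymidine 10 μM, AICA 320 μM, or folic acid 200 nM. Means of 3–10 experiments.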

[6] = test system: KB; experiment: Induction of apoptosis in human KB cells assessed as viable cells at 1 uM after 96 hrs by Annexin V-FITC/7-AAD staining-based flow cytometry (RVB = 89.6%); type: functional; settings: read-out: Activity
[7] = molecular target: T1, Reduced folate transporter (Homo sapiens) (UniProt P41440); experiment: Inhibition of human RFC expressed in chinese hamster PC43-10 cells assessed as reduction of [3H]MTX uptake at 10 uM after 48 hrs by scintillation counting analysis relative to control; type: cell-based
T1 sequence (whole entry): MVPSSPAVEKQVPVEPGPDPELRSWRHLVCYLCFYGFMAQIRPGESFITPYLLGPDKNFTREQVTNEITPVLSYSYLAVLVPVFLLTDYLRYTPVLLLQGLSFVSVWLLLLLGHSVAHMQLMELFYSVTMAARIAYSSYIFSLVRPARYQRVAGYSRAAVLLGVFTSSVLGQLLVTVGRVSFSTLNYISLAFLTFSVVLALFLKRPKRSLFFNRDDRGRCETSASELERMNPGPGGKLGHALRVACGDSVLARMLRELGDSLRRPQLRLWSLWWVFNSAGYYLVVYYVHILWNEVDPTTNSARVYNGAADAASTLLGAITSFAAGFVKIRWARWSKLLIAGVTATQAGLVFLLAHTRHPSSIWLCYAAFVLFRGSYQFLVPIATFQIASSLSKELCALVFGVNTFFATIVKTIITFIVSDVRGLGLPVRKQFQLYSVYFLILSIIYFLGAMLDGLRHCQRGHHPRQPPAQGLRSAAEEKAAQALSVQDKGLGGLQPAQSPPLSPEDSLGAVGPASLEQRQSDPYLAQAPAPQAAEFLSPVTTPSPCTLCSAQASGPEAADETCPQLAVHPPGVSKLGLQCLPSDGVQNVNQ
How it was run: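 PC43-10 CHO cells expressing human RFC (~1.5 × 10^6) were seeded 48 h before assay. Uptake of 0.5 μM [3H]MTX was run in Hank's balanced salts for 2 min at 37 °C, with or without 10 μM unlabelled inhibitor, and stopped with ice-cold PBS. Cells were dissolved in 0.5 N NaOH, counted by scintillation and normalised to Folin-phenol protein (pmol/mg). RFC-null R2 cells gave baseline. Three experiments.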

[8] = test system: KB; experiment: Cytotoxicity against human KB cells expressing human RFC/FRalpha/PCFT after 96 hrs by CellTitre-Blue fluorescence assay in presence of adenosine; type: functional, cell-based; how it was run: as §1
[9] = test system: KB; experiment: Cytotoxicity against human KB cells at 10 uM incubated for 48 hrs followed by compound washout measured after 10 days by colony forming assay; type: functional, cell-based
How it was run: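 About 500 KB cells were plated in FF-RPMI/DFBS with 2 nM LCV for 24 h. Drug (0–10 μM) was then added, and exposure is stated as 24 h in Methods and 48 h in the legend. Medium was replaced with drug-free FF-RPMI plus 2 nM LCV for 8–10 days. Colonies were fixed with 5% TCA, stained with 1% methylene blue in borate buffer pH 8.8, and counted; three experiments.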

[10] = (§2) Inhibition of GARFTase in human KB cells assessed as incorporation of [14C]-glycine into [14C]-formyl GAR incubated 30 mins prior to [14C]-glycine addition measured after 16 hrs by radiometric assay in presence of azaserin; type: cell-based
How it was run: (§3)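 KB cells were preincubated 1 h in folate- and glutamine-free medium with 2 nM LCV and a range of drug concentrations. Azaserine (4 μM final) was added for 30 min, then 2 mM glutamine and [14C(U)]glycine (0.1 mCi/L) for 16 h at 37 °C. TCA extracts were ether-washed and run on AG1×8 anion exchange. [14C]formyl GAR was measured per mg protein, and IC50 was set against DMSO controls; three experiments.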

[11] = test system: KB; experiment: as §2; type: cell-based; how it was run: as §3
[12] = test system: KB; experiment: Cytotoxicity against human KB cells expressing human RFC/FRalpha/PCFT after 96 hrs by CellTitre-Blue fluorescence assay; type: functional, cell-based; how it was run: as §1
[13] = test system: KB; experiment: Cell cycle arrest in human KB cells assessed as accumulation at G2/M phase at 1 uM after 96 hrs by propidium iodide staining-based flow cytometry (reference value: 13.2%); type: functional
[14] = Cytotoxicity against chinese hamster RT16 cells expressing human FRalpha after 96 hrs by CellTitre-Blue fluorescence assay; type: functional, cell-based; settings: Cricetulus griseus, RT16, 96 h
How it was run: (§4)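 CHO sublines were grown in FF-RPMI/DFBS; transfectants were maintained with G418. Cells were exposed to antifolate (0–1 μM) for 96 h at 37 °C with 2 nM LCV (RT16) or 25 nM LCV (R2/PCFT4). PC43-10 cells were grown in standard RPMI1640/DFBS instead. FRα specificity was tested by adding 200 nM folic acid. Viable cells were read by CellTiter-Blue fluorescence (ex 560/em 590), and IC50 was taken from dose–response curves; means of 3–10 experiments.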

[15] = test system: R2; experiment: Cytotoxicity against chinese hamster R2 cells expressing human PCFT4 after 96 hrs by CellTitre-Blue fluorescence assay; type: functional, cell-based, Cricetulus griseus; settings: R2, 96 h
[16] = Cytotoxicity against chinese hamster R2(VC) cells after 96 hrs by CellTitre-Blue fluorescence assay; type: functional, cell-based; settings: Cricetulus griseus; how it was run: as §4
[17] = test system: KB; experiment: Induction of apoptosis in human KB cells assessed as early apoptotic cells at 1 uM after 96 hrs by Annexin V-FITC/7-AAD staining-based flow cytometry (reference value: 0.485%); type: functional

Nc1nc2[nH]cc(CCCCc3ccc(C(=O)N[C@@H](CCC(=O)O)C(=O)O)cc3)c2c(=O)[nH]1
inhibition at 1 µM [1]: > 90% | Activity [2]: 0.456% | Activity [3]: 36.7% | IC50 [4]: > 1000 nM | Activity [5]: Active | viability at 1 µM [6]: 39% | inhibition [7]: > 90% | Activity [8]: inactive | Activity [9]: Active | IC50 [10]: 29.7 nM | inhibition [11]: Dose-dependent effect | IC50 [12]: 12.7 nM | Activity [13]: 2.3% | IC50 [14]: 8.6 nM | IC50 [15]: 840 nM | IC50 [16]: > 1000 nM | Activity [17]: 33.8%
